Runt-CBFb FRET: blocks binding of human RUNX1 Runt domain to CBFb. AID 1496. Q01196+Q13951. inhibition, % at 20 µM. Cerulean-Runt/Venus-CBFb FRET ratio 530/480, 1 h. 220,000 tested, 0.46% active;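 active means inhibition over about 50% at 20 µM in the single-dose screen, limit read from the data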
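Doses: 20 µM compound in 1% DMSO | Material: Cerulean-labeled Runt domain protein | Amount: Each fluorescent fusion protein 100 nM | Schedule: Two 1 h room-temperature incubations shielded from light | Measured by: FRET fluorescence | Evaluation: Loss of energy transfer signal | Controls: Unlabeled CBFb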
14-3-3 Bad inh: disrupts binding of bovine 14-3-3 zeta to phospho-Bad peptide | inhibition, % at 21.7 µM | TR-FRET 14-3-3zeta/Dy647-pBad peptide displacement, 1 h | 220,000 tested, 0.71% active;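 active means inhibition above about 70%, limit read from the data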
Target sequence (P63103 whole entry, looked up): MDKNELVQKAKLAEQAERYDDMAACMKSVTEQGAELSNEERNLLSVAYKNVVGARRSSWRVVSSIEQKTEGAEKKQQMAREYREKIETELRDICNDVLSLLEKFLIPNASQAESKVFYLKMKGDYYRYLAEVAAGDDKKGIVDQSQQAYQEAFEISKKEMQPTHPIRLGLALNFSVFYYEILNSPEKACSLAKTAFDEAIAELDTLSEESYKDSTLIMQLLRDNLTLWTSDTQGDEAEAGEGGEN
Hck Nef HTS: blocks Nef-activated human Hck kinase; Recombinant Hck-YEEI plus Nef, Z-Lyte FRET kinase assay; inhibition, % at 20 µM; 220,000 tested, 0.68% active; AID 463187;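 active means Hck-Nef kinase inhibition above about 50%, limit read from the data; inactive means inhibition below that limit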
RanGTP-Imp inh: inhibitors of RanGTP-importin-beta interaction, primary screen, biochemical, FRET, CFP-Ran, YFP-importin-beta, homogeneous | cell-free CFP-Ran/YFP-importin-beta FRET ratio | inhibition, % (concentration not given with the values) | 300,000 tested, 1.1% active;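 active means more than half of the replicate wells show a fall in the fluorescence ratio signal beyond about 16%, limit read from the data, passing the limit was not always enough; inconclusive means exactly half of the replicate wells pass the set limit; inactive means fewer than half of replicates pass the limit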
TbHK1 inh: T. brucei hexokinase 1 inhibition; inhibition, % at 10 µM; AID 1430; recombinant TbHK1, G6PDH-coupled NADH A340; 220,000 tested, 0.11% active;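 active means inhibition of 50% or more in the single-dose primary screen; inactive means inhibition below 50%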
Runt-SMMHC FRET: blocks binding of human RUNX1 Runt domain to CBFb-SMMHC; Q01196+Q13951; Cerulean-Runt/Venus-CBFb-SMMHC FRET ratio 530/480, 1 h; inhibition, % at 20 µM; 220,000 tested, 0.74% active; AID 1434;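 active means mean inhibition across duplicate retests at 20 µM reaching about 50%, limit read from the data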;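 further: inhibitors lower the FRET ratio by blocking Runt binding to CBFb-SMMHC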
YIC counter: counter-screen YIC FRET for RanGTP-importin-beta inhibitors; shares compounds with RanGTP-Imp inh; Purified YIC probe, intramolecular FRET ratio YFP/CFP; IC50, µM; 1,000 tested, 40% active;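 active means fitted half-maximal inhibitory concentration no more than tenfold above the top dose tested; inconclusive means flat fit with 30 to 70% activity, or poor fit; inactive means half-maximal concentration beyond tenfold above the top dose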
Large screens that a line does not name were inactive (follow-up assays come after a bar, where shown). This is a sample that favours compounds with a hit; in the whole collection about 2.2% have one here.

Cc1ccc(C)c(NC(=S)N(C)CCc2ccccn2)c1	RanGTP-Imp inh 24.5 | YIC counter inactive
Cc1ccc(Oc2nnc(-c3cccs3)c3ccccc23)cc1	none
CCS(=O)(=O)c1ccc(S(=O)(=O)CC)s1	RanGTP-Imp inh 36.1 | YIC counter inactive
COc1ccccc1NC(=O)CSc1ccc(-c2ccc(-n3ccnc3)cc2)nn1	none (no result: Runt-CBFb FRET, 14-3-3 Bad inh, Hck Nef HTS, TbHK1 inh, Runt-SMMHC FRET)
CCn1cc(CNC(=O)C2CCC(=O)N(Cc3ccc(Cl)cc3)C2)cn1 (stereo not given)	none (no result: Runt-CBFb FRET, 14-3-3 Bad inh, Hck Nef HTS, TbHK1 inh, Runt-SMMHC FRET)
O=C(NCCc1ccccc1)C(=O)NCC1CCNCC1	none
COc1ccc(C2c3c(ncn(Cc4ccco4)c3=N)Oc3ccc4ccccc4c32)cc1 (stereo not given)	RanGTP-Imp inh 70.6 | YIC counter inactive
CC1CC(C)CN(c2cc(=O)n(Cc3ccc(F)cc3)c(=O)[nH]2)C1 (stereo not given)	RanGTP-Imp inh 60.5 | YIC counter inactive
Cc1c(Br)c(=O)oc2c(Br)c(O)c(O)cc12	Runt-CBFb FRET 55.3, RanGTP-Imp inh 26.3, Runt-SMMHC FRET 76.3 | YIC counter 10.9
Cc1cc(NC(=O)COC(=O)CCS(=O)(=O)c2ccc(Cl)cc2)no1	none (no result: Runt-CBFb FRET, 14-3-3 Bad inh, Hck Nef HTS, TbHK1 inh, Runt-SMMHC FRET)
COc1ccc(C)cc1Cn1c(S(C)(=O)=O)nc2ccccc21	none
O=C1CC(/C=C/c2ccco2)=Nc2ccccc2N1	RanGTP-Imp inh 24.1 | YIC counter inactive
CC(C)OP(=O)(CCP(=O)(OC(C)C)OC(C)C)OC(C)C	none
CN1CCN(C(=O)c2ccccc2Nc2ccc(SC(F)F)cc2)CC1	RanGTP-Imp inh 18.8 | YIC counter inactive
FC(F)(F)c1cc(C(F)(F)F)c2ccc(N3CCOCC3)nc2n1	none (no result: Runt-CBFb FRET, 14-3-3 Bad inh, Hck Nef HTS, TbHK1 inh, Runt-SMMHC FRET)
N#C/C(=C/c1ccc(N2CCOCC2)o1)C(=O)Nc1ccccc1	RanGTP-Imp inh 31.3 | YIC counter 14.9
CC(C)(C)c1ccccc1NC(=S)NC1CCCC1	none (no result: Runt-CBFb FRET, 14-3-3 Bad inh, Hck Nef HTS, TbHK1 inh, Runt-SMMHC FRET)
COc1ccccc1OC(C)C(=O)Nc1ccc(S(=O)(=O)N2CCN(C)CC2)cc1 (stereo not given)	none (no result: Runt-CBFb FRET, 14-3-3 Bad inh, Hck Nef HTS, TbHK1 inh, Runt-SMMHC FRET)
CCCc1cc(=O)n2nc(N3CCC(C(=O)N4CCN(c5ccc(OC)cc5)CC4)CC3)sc2n1	none (no result: Runt-CBFb FRET, 14-3-3 Bad inh, Hck Nef HTS, TbHK1 inh, Runt-SMMHC FRET)
N#CCC(=O)Nc1ccc(C(=O)NCCc2c[nH]c3ccccc23)cc1	none (no result: Runt-CBFb FRET, 14-3-3 Bad inh, Hck Nef HTS, TbHK1 inh, Runt-SMMHC FRET)
COCCn1nnnc1C(C(C)C)N1CCCC(C)C1 (stereo not given)	none
O=C(COC(=O)c1cccnc1Nc1ccccc1F)NCCN1C(=O)CSC1=O	RanGTP-Imp inh 27.4 | YIC counter inactive
CCOC(=O)c1cc(Br)c(=O)n2ccccc12	RanGTP-Imp inh inconclusive
CC1(C)CC(=O)C=C(Nc2ccccc2O)C1	RanGTP-Imp inh 16.3 | YIC counter inactive
N#CC1=C(N)Oc2cc3c(cc2C1c1ccc(Cl)cc1)OCO3 (stereo not given)	RanGTP-Imp inh 28.7 | YIC counter inactive
Cc1ccc(N2CC(NC(=O)C(=O)c3c(C)[nH]c4ccccc34)CC2=O)cc1C (stereo not given)	none (no result: Runt-CBFb FRET, 14-3-3 Bad inh, Hck Nef HTS, TbHK1 inh, Runt-SMMHC FRET)
Cc1oc(-c2ccccc2F)nc1CS(=O)CC(=O)NC1CC1 (stereo not given)	none (no result: Runt-CBFb FRET, 14-3-3 Bad inh, Hck Nef HTS, TbHK1 inh, Runt-SMMHC FRET)
CN(C)c1ccc(/C=C/c2nc3ccccc3c(=O)n2-c2ccc(C(=O)O)cc2)cc1	none (no result: Runt-CBFb FRET, 14-3-3 Bad inh, Hck Nef HTS, TbHK1 inh, Runt-SMMHC FRET)
O=C(Cc1cc(=O)oc2cc(O)ccc12)N[C@@H](Cc1c[nH]c2ccccc12)C(=O)O	RanGTP-Imp inh 20.6 (no result: Runt-CBFb FRET, 14-3-3 Bad inh, Hck Nef HTS, TbHK1 inh, Runt-SMMHC FRET) | YIC counter inactive
N#Cc1ccccc1NC(=O)C1CC(=O)N(c2ccc3c4c(cccc24)CC3)C1 (stereo not given)	RanGTP-Imp inh 22.4 | YIC counter inactive
CC1(C)CC(=O)C=C(Nc2ccccc2F)C1	RanGTP-Imp inh 24.9 | YIC counter inactive
CCCOC(=O)CSC1=C(C#N)C(c2ccccc2OC)C(C#N)C(=O)N1 (stereo not given)	RanGTP-Imp inh 25.7 | YIC counter inactive
N#C/C(=C\c1ccc(N2CCOCC2)o1)C(=O)NC1CCCCC1	RanGTP-Imp inh 31.3 | YIC counter 3.85
